Experiment [1] has as its target T1, Prostaglandin G/H synthase 2 (Homo sapiens, UniProt P35354).
T1 sequence (P35354 whole entry): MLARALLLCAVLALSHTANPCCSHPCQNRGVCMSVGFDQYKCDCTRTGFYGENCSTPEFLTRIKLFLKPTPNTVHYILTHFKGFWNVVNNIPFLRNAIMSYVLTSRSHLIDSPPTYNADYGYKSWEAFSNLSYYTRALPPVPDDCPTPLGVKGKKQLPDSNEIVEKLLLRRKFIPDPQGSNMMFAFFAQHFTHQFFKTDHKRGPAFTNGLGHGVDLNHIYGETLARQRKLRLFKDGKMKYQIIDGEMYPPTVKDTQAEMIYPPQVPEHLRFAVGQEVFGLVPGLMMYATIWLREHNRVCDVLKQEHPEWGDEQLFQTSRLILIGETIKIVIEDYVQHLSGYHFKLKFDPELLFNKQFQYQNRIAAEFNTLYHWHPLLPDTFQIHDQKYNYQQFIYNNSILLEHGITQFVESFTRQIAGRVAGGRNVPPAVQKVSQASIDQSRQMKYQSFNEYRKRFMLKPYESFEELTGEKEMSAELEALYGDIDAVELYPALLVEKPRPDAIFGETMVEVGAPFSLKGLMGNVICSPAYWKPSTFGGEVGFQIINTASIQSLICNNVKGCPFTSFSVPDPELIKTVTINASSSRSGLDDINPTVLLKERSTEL
Description: Inhibition of COX2 (unknown origin) using arachidonic acid as substrate incubated for 10 mins by Ellman's reagent based COX-1/COX-2 ELISA assay. In general terms: Ellman's reagent forms a yellow product with free thiols.

In a further experiment the test system is MCF7. Description: Antiproliferative activity against human MCF7 cells incubated for 48 hrs by MTT assay. Conditions: MCF7, 48 h. It counts as functional, cell-based. An outline of the steps: (§1)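 MTT assay on F10 (murine melanoma), HeLa, A549, MCF-7 and 293T (human renal epithelium) cells. IC50 given as mean ± SD of three independent experiments.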
A further experiment deals with A549. Description: Antiproliferative activity against human A549 cells incubated for 48 hrs by MTT assay. It counts as functional, cell-based. Conditions: A549, 48 h. An outline of the steps: as §1
A short description of experiment [2]: Inhibition of 5-LOX assessed as calcium ionophore A23187-stimulated LTB4 production preincubated for 30 mins followed by calcium ionophore A23187 addition and measured after 30 mins by ELISA.
For another experiment, the system named is B16-F10. Description: Antiproliferative activity against mouse B16F10 cells incubated for 48 hrs by MTT assay. Conditions: B16-F10, 48 h. The format is functional, cell-based. Summed up:
as §1
On the technique in general: Tetrazolium dyes change colour on reduction, which living cells bring about.

The next experiment concerns HEK-293T. Description: Antiproliferative activity against human 293T cells incubated for 48 hrs by MTT assay. It counts as cell-based. Summed up:
as §1

The next experiment concerns HeLa. The experiment can be described thus: Antiproliferative activity against human HeLa cells incubated for 48 hrs by MTT assay. It counts as functional, cell-based. Summed up:
as §1

Some results are limits rather than exact numbers.

For orientation: IC50 means the concentration that gives 50% inhibition.

As to `NS(=O)(=O)c1ccc(-n2nc(C(=O)NCCN3CCOCC3)cc2-c2ccc(Cl)cc2)cc1`, the IC50 in experiment [1] is 0.31 µM; in the experiment with MCF7 it was 23 µM; with A549, 19.5 µM; in experiment [2], 0.89 µM; with B16-F10, > 100 µM; with HEK-293T, 112 µM. This compound also had an IC50 in the experiment with HeLa of 20 µM.
As for `NS(=O)(=O)c1ccc(-n2nc(C(=O)N3CCOCC3)cc2-c2cccc(Cl)c2)cc1`, the IC50 was 0.24 µM in experiment [1]; 15.8 µM in the experiment with MCF7; 24.6 µM with A549; 1.33 µM in experiment [2]; 14.6 µM in the experiment with B16-F10; 114 µM in the experiment on HEK-293T. Further, the IC50 in the experiment with HeLa worked out at 17.9 µM.
In the case of `NS(=O)(=O)c1ccc(-n2nc(C(=O)N3CCSCC3)cc2-c2cccc(F)c2)cc1`, the IC50 amounted to 0.19 µM in experiment [1]; 14.4 µM with MCF7; 14.5 µM in the experiment on A549; 1.32 µM in experiment [2]; 10.3 µM in the experiment on B16-F10; 176 µM with HEK-293T. The compound also came in with an IC50 in the experiment with HeLa of 13.2 µM.
As to `NS(=O)(=O)c1ccc(-n2nc(C(=O)NCCN3CCOCC3)cc2-c2ccccc2)cc1`, the IC50 in experiment [1] was 0.64 µM; with MCF7, 39.2 µM; with A549 it was > 100 µM; in experiment [2], 0.96 µM; in the experiment with B16-F10 it was 30.8 µM; in the experiment on HEK-293T, 151 µM. In addition, half-maximal inhibition in the experiment on HeLa (IC50) was put at 21.8 µM.
Turning to `NS(=O)(=O)c1ccc(-n2nc(C(=O)OCCCN3CCOCC3)cc2-c2ccc(Cl)cc2)cc1`, the IC50 was 5.47 µM in experiment [1]; 22.1 µM in the experiment on MCF7; > 100 µM with A549; 0.85 µM in experiment [2]; 26.8 µM with B16-F10; 189 µM with HEK-293T. This compound displayed an IC50 with HeLa of 21.4 µM.
With `COc1ccc(-c2cc(C(=O)NCCN3CCOCC3)nn2-c2ccc(S(N)(=O)=O)cc2)cc1`, the IC50 in experiment [1] came to 0.87 µM; in the experiment with MCF7 it was 15 µM; in the experiment on A549, 17.6 µM; in experiment [2], 0.91 µM; with B16-F10, 19.5 µM; in the experiment on HEK-293T, 144 µM. Further, the IC50 in the experiment with HeLa came to 20.4 µM.
For the compound `NS(=O)(=O)c1ccc(-n2nc(C(=O)OCCN3CCOCC3)cc2-c2ccc(F)cc2)cc1`, the IC50 in experiment [1] was 0.21 µM; in the experiment on MCF7, 19.3 µM; in the experiment on A549, > 100 µM; in experiment [2] it was 0.84 µM; in the experiment on B16-F10, 18.1 µM; with HEK-293T, 146 µM. The IC50 in the experiment on HeLa is > 100 µM.
With `NS(=O)(=O)c1ccc(-n2nc(C(=O)OCCN3CCOCC3)cc2-c2ccc(Cl)cc2)cc1`, the IC50 in experiment [1] came out at 0.25 µM; in the experiment with MCF7, 25.8 µM; in the experiment with A549, 23 µM; in experiment [2], 0.87 µM; in the experiment on B16-F10, 22 µM; with HEK-293T, 122 µM. Moreover, the IC50 with HeLa was determined as 25.4 µM.
Regarding `COc1ccc(-c2cc(C(=O)N3CCSCC3)nn2-c2ccc(S(N)(=O)=O)cc2)cc1`, the IC50 in experiment [1] turned out to be 1.21 µM; in the experiment with MCF7, 19.7 µM; in the experiment on A549 it was 17.2 µM; in experiment [2], 1.01 µM; in the experiment on B16-F10 it was 13.2 µM; with HEK-293T, 211 µM. Further, the IC50 in the experiment with HeLa was found to be 24.1 µM.
With `CCOc1ccc(-c2cc(C(=O)NCCCN3CCOCC3)nn2-c2ccc(S(N)(=O)=O)cc2)cc1`, the IC50 in experiment [1] was found to be 0.91 µM; in the experiment with MCF7, 15 µM; in the experiment on A549, 17.8 µM; in experiment [2] it was 0.84 µM; with B16-F10 it was 12.9 µM; in the experiment with HEK-293T it was 138 µM. The compound further came in with an IC50 in the experiment with HeLa of 19.2 µM.
Turning to `NS(=O)(=O)c1ccc(-n2nc(C(=O)N3CCSCC3)cc2-c2ccc(Br)cc2)cc1`, the IC50 in experiment [1] came out at 1.28 µM; with MCF7, 14.6 µM; in the experiment with A549 it was 17.7 µM; in experiment [2] it was 1.21 µM; with B16-F10 it was 12.1 µM; in the experiment with HEK-293T, 197 µM. In addition, in the experiment on HeLa, the IC50 stood at 16 µM.
As to `NS(=O)(=O)c1ccc(-n2nc(C(=O)N3CCOCC3)cc2-c2ccc(F)cc2)cc1`, the IC50 in experiment [1] came out at 0.23 µM; in the experiment with MCF7 it was 20 µM; in the experiment with A549 it was 27.5 µM; in experiment [2], 0.89 µM; with B16-F10, 20.5 µM; in the experiment with HEK-293T, 206 µM. The IC50 in the experiment with HeLa was > 100 µM.
In the case of `NS(=O)(=O)c1ccc(-n2nc(C(=O)N3CCSCC3)cc2-c2ccccc2)cc1`, the IC50 in experiment [1] was 0.67 µM; in the experiment with MCF7, 18.9 µM; with A549, 30.8 µM; in experiment [2], 3.41 µM; in the experiment on B16-F10 it was > 100 µM; in the experiment on HEK-293T, 164 µM. For the same compound, the IC50 in the experiment on HeLa is > 100 µM.
Turning to `COc1cccc(-c2cc(C(=O)N3CCSCC3)nn2-c2ccc(S(N)(=O)=O)cc2)c1`, the IC50 is 1.95 µM in experiment [1]; 17.9 µM in the experiment on MCF7; 16 µM with A549; 1.19 µM in experiment [2]; 13 µM with B16-F10; 177 µM in the experiment on HEK-293T. In the experiment with HeLa, 20.3 µM corresponded to half-maximal inhibition (IC50).
Turning to `CCOc1ccc(-c2cc(C(=O)N3CCSCC3)nn2-c2ccc(S(N)(=O)=O)cc2)cc1`, the IC50 in experiment [1] is 0.97 µM; with MCF7, 16.5 µM; in the experiment on A549 it was > 100 µM; in experiment [2], 0.97 µM; with B16-F10, 32.3 µM; in the experiment with HEK-293T, 169 µM. Moreover, in the experiment on HeLa, the IC50 came to 21.6 µM.
As for `NS(=O)(=O)c1ccc(-n2nc(C(=O)N3CCSCC3)cc2-c2ccc(F)cc2)cc1`, the IC50 in experiment [1] was 0.21 µM; in the experiment with MCF7, 18.2 µM; with A549 it was 18.2 µM; in experiment [2], 1.27 µM; in the experiment on B16-F10 it was 26.4 µM; with HEK-293T, 174 µM. In the experiment with HeLa, this compound returned an IC50 of 29.2 µM.
For `NS(=O)(=O)c1ccc(-n2nc(C(=O)N3CCSCC3)cc2-c2ccc(Cl)cc2)cc1`, the IC50 in experiment [1] is 0.23 µM; in the experiment on MCF7, 39.8 µM; in the experiment on A549, > 100 µM; in experiment [2], 2.31 µM; with B16-F10, > 100 µM; with HEK-293T it was 232 µM. In addition, the IC50 in the experiment with HeLa is > 100 µM.
Take `COc1ccc(-c2cc(C(=O)OCCCN3CCOCC3)nn2-c2ccc(S(N)(=O)=O)cc2)cc1`: the IC50 amounted to 1.05 µM in experiment [1]; 19.8 µM in the experiment on MCF7; 18.2 µM in the experiment with A549; 0.87 µM in experiment [2]; 13.7 µM in the experiment on B16-F10; 169 µM with HEK-293T. The IC50 in the experiment with HeLa came out at 26.7 µM.
As for `COc1ccc(-c2cc(C(=O)N3CCOCC3)nn2-c2ccc(S(N)(=O)=O)cc2)cc1`, the IC50 came to 2.01 µM in experiment [1]; 16 µM with MCF7; 19.6 µM in the experiment on A549; 0.93 µM in experiment [2]; 20.8 µM in the experiment on B16-F10; 207 µM with HEK-293T. Also, half-maximal inhibition in the experiment with HeLa (IC50) was put at 21.6 µM.
For `NS(=O)(=O)c1ccc(-n2nc(C(=O)OCCCN3CCOCC3)cc2-c2ccc(F)cc2)cc1`, the IC50 in experiment [1] was 3.57 µM; in the experiment with MCF7, > 100 µM; in the experiment with A549, > 100 µM; in experiment [2] it was 0.75 µM; in the experiment with B16-F10, > 100 µM; in the experiment on HEK-293T it was > 300 µM. Besides, in the experiment with HeLa, the IC50 was > 100 µM.
As to `NS(=O)(=O)c1ccc(-n2nc(C(=O)O)cc2-c2ccc(C(F)(F)F)cc2)cc1`, the IC50 in the experiment on MCF7 amounted to 24.8 µM; in the experiment on A549, 22.5 µM; in the experiment with B16-F10, 23.8 µM; with HEK-293T, 190 µM; in the experiment on HeLa it was 26.5 µM.

For the origin of these results see ChEMBL document CHEMBL4346661, “Design, synthesis and evaluation of novel diaryl-1,5-diazoles derivatives bearing morpholine as potent dual COX-2/5-LOX inhibitors and antitumor agents” (Eur J Med Chem, 2019).
